Among the data in ChEMBL document CHEMBL1153892 (Bioorg Med Chem, 2009) are IC50 and Activity values, retold here.

Active and inactive are the calls of the source. The rule behind the calls is not given here.

Assay [1] has as its target T1, Dual specificity protein phosphatase 6 (Rattus norvegicus, UniProt Q64346).
T1 sequence (Q64346 whole entry): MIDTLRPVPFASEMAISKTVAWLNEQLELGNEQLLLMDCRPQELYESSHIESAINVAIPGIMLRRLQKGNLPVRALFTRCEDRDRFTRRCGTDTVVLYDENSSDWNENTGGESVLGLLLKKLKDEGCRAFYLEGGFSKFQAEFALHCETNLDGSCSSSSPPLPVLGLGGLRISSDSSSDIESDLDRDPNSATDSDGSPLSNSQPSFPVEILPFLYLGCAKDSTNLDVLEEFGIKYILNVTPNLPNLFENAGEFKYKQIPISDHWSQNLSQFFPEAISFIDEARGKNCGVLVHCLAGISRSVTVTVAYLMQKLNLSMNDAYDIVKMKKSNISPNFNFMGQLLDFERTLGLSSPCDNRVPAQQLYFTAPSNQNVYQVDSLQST
As to the kind of experiment: Inhibition of histidine-tagged rat recombinant MKP3 catalytic domain expressed in Escherichia coli BL21(DE3). The essentials: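 Recombinant MKP-3 was expressed from a bacterial plasmid. Phosphatase activity was read from O-methyl fluorescein phosphate hydrolysis in a 25 μL final mixture, incubated 20 or 60 min at ambient temperature. Product fluorescence was read at excitation 485 nm and emission 530 nm. IC50 came from at least six inhibitor concentrations.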

Assay [2] deals with A2780. As to the kind of experiment: Antiproliferative activity against human A2780 cells after 2 days by alamar-blue assay. The assay is classed as functional, cell-based. The settings on record: A2780, 48 h. For orientation: Alamar Blue is a resazurin reagent that responds to reducing activity.
Assay [3] addresses T2, M-phase inducer phosphatase 2 (Homo sapiens, UniProt P30305).
T2 sequence (P30305 whole entry): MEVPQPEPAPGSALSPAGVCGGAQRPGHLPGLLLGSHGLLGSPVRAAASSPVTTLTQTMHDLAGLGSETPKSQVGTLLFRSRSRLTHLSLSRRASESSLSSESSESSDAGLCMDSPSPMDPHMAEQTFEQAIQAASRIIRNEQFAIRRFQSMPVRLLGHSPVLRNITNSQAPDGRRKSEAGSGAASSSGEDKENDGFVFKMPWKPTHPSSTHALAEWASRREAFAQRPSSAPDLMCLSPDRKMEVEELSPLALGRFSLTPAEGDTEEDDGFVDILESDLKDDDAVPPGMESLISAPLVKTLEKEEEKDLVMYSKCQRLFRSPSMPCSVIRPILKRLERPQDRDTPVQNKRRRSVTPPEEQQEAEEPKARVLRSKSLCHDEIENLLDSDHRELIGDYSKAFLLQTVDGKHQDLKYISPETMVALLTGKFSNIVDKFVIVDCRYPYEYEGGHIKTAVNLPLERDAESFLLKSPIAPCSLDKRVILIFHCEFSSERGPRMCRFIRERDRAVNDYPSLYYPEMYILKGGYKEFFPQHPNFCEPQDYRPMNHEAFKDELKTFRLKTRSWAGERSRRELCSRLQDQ
The experiment in a line: Inhibition of histidine-tagged human recombinant Cdc25B catalytic domain expressed in Escherichia coli.

Assay [4] concerns the target T3, Dual specificity protein phosphatase 1 (Mus musculus, UniProt P28563).
T3 sequence (P28563 whole entry): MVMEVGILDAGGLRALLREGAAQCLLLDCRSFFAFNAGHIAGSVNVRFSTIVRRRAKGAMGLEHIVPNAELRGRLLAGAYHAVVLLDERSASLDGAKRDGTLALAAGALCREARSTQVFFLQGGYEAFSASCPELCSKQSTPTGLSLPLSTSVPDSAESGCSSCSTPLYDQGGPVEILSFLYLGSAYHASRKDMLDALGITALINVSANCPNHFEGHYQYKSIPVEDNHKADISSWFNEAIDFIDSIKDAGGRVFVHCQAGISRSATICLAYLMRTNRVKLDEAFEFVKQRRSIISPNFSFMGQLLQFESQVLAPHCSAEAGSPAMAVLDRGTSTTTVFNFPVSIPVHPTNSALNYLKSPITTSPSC
As to the kind of experiment: Inhibition of histidine-tagged mouse MKP1 catalytic domain expressed in […].

Assay [5] has as its system A2780. As to the kind of experiment: Antiproliferative activity against human A2780 cells assessed as growth inhibition after 2 days by microscopic analysis. The assay is classed as functional, cell-based.
The target of assay [6] is T2, M-phase inducer phosphatase 2. The experiment in a line: Inhibition of histidine-tagged full length human Cdc25B expressed in Escherichia coli. In a few lines: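 His6-tagged full-length enzyme purified from E. coli on Ni-NTA resin. Substrate is O-methyl fluorescein phosphate. Buffer is 30 mM Tris pH 8.5, 75 mM NaCl, 1 mM EDTA, 0.033% BSA and 1 mM DTT (final). Incubation runs 20 or 60 min at ambient temperature. Fluorescence is read at ex 485 / em 530 nm. IC50 comes from at least six concentrations.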

The term IC50 denotes the point on the concentration scale where inhibition reaches its midpoint. On to `O=C1C=CC(=O)c2ccccc21` [NAPHTHOQUINONE], for which the half-inhibitory concentration (IC50) in assay [1] was 19.8 µM; in the assay on A2780 [2] it was 2.3 µM; in assay [3] it was 2.76 µM; in assay [4], 8.45 µM.

Consider `O=C1C=CC(=O)c2c(O)cccc21` [JUGLONE], for which the concentration for half-maximal inhibition (IC50) in assay [1] was determined as 12.4 µM; in the assay with A2780 [2], 1.4 µM; in assay [3], 1.98 µM; in assay [4], 13 µM.

For `O=C1C=CC(=O)C=C1` [BENZOQUINONE], the IC50 is more than 50 µM in assay [1], 7.8 µM with A2780 [2], more than 50 µM in assay [3] and more than 50 µM in assay [4].

As for `CC1=C(NCCO)C(=O)c2ccccc2C1=O`, the half-inhibitory concentration (IC50) in assay [1], in assay [3] and in assay [4] was more than 50 µM in each case. For the same compound, the result in the assay with A2780 [5] was Active.

Turning to `CCOC1=CC(=O)C(=O)c2ccccc21`, the IC50 amounted to 1.35 µM in assay [1], 0.37 µM in the assay on A2780 [2], 0.27 µM in assay [3] and 0.82 µM in assay [4].

On to `O=C1C2=C(C(=O)c3ccccc31)S(=O)(=O)CCN2`, for which the IC50 was 42.6 µM in assay [1], 4.3 µM in the assay with A2780 [2], 0.94 µM in assay [3] and 17.8 µM in assay [4].

In the case of `O=C1c2ccccc2C(=O)c2ccccc21` [ANTHRAQUINONE], the concentration for half-maximal inhibition (IC50) in assay [1] is more than 50 µM; in assay [3], 9.51 µM; in assay [4], more than 50 µM.

As for `O=C1C=CC(=O)c2c(O)ccc(O)c21` [NAPHTHAZALIN], the IC50 in assay [1] stood at 6.9 µM; in assay [3], 1 µM; in assay [4] it was 9.37 µM.

Take `C[C@@]12CCCc3coc(c31)C(=O)c1cc3c(cc12)C(=O)C1=C(NCCS1(=O)=O)C3=O` [ADOCIAQUINONE B]: the IC50 in assay [1] stood at 1.53 µM; in assay [6] it was 0.08 µM; in assay [3] it was 0.11 µM; in assay [4], 1.1 µM.

Take `O=C1C=CC(=O)c2cc3c(cc21)CCCC3`: the IC50 in assay [1] was more than 50 µM; in assay [3] it was 9.53 µM; in assay [4], 21.8 µM.

Consider `O=C1C2=C(C(=O)c3cc4c(cc31)CCCC4)S(=O)(=O)CCN2`, for which the concentration for half-maximal inhibition (IC50) in assay [1] was more than 50 µM; in assay [3], 2.3 µM; in assay [4] it was 38.7 µM.

Regarding `O=C1c2cc3c(cc2C(=O)C2OC12)CCCC3` (stereo not given), the values for the IC50 in assay [1], in assay [3] and in assay [4] were 49.9 µM, 22.3 µM and more than 50 µM, respectively.

Take `O=C1C=C(NCCO)C(=O)c2ccccc21`: the IC50 in assay [1] was more than 50 µM; with A2780 [2] it was 64 µM; in assay [3], more than 50 µM; in assay [4] it was more than 50 µM.

Consider `CC1=CC(=O)c2ccccc2C1=O` [MENADIONE], for which the IC50 came out at 20.5 µM in assay [1], 2.6 µM in the assay with A2780 [2], 3.38 µM in assay [3] and 24 µM in assay [4].

As to `O=C1C2=C(C(=O)c3c(O)cccc31)S(=O)(=O)CCN2`, the concentration for half-maximal inhibition (IC50) in assay [1] is more than 50 µM; in the assay with A2780 [2] it was 2.1 µM; in assay [3], 0.88 µM; in assay [4], 33.8 µM.
